In ChEMBL document CHEMBL1240347, “MK-7009, a potent and selective inhibitor of hepatitis C virus NS3/4A protease” (Antimicrob Agents Chemother, 2010):

Experiments:
Cathepsin S = Cathepsin S (Homo sapiens, UniProt P25774); assay: Inhibition of human Cathepsin S
Procathepsin L = Procathepsin L (Homo sapiens, UniProt P07711); assay: Inhibition of human Cathepsin L
Chymase = target: T1, Chymase (Homo sapiens, UniProt P23946); assay: Inhibition of human Chymase
T1 sequence (P23946 whole entry): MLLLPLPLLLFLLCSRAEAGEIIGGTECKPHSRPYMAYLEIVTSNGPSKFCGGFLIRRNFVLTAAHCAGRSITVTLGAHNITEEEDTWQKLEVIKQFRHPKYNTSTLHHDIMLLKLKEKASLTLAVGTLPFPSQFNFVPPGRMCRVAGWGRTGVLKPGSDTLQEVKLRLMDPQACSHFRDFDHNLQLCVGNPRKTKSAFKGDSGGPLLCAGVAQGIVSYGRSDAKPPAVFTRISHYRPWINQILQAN

Neutrophil elastase = target: T2, Neutrophil elastase (Homo sapiens, UniProt P08246); assay: Inhibition of human Neutrophil elastase 2
T2 sequence (P08246 whole entry): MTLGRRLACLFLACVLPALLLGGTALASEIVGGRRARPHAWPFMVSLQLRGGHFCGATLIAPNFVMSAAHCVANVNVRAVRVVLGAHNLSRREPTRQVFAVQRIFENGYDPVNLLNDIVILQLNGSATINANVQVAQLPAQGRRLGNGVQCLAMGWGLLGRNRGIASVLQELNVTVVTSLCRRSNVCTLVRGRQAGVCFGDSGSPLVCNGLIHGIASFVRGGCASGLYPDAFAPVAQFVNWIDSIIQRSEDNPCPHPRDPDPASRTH

Hepatitis C virus [1] = assay: Antiviral activity against Hepatitis C virus containing NS3/4a Con1 sequence by transient cell-base protease activity; type: functional, organism-based, Hepacivirus hominis
Hepatitis C virus [2] = assay: Antiviral activity against Hepatitis C virus containing NS3/4a ps31 sequence by transient cell-base protease activity; type: functional, organism-based, Hepacivirus hominis
In short: (§1)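 Transient cell-based phenotype assay of protease activity, using NS3/4A sequences cloned from plasma of HCV-infected patients. EC50s were determined.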

Cathepsin K = target: T3, Cathepsin K (Homo sapiens, UniProt P43235); assay: Inhibition of human Cathepsin K
T3 sequence (P43235 whole entry): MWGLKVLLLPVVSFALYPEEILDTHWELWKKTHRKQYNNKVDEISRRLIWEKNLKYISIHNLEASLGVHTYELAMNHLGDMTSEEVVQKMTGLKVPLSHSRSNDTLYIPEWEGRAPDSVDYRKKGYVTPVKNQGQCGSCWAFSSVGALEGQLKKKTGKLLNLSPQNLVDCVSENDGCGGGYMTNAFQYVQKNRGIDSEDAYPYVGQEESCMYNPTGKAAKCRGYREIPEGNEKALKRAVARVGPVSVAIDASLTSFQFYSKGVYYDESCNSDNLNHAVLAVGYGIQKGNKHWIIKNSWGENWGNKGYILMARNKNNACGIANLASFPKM

Serine protease 1 = Serine protease 1 (Homo sapiens, UniProt P07477); assay: Inhibition of human Trypsin activity
[3] = Inhibition of human Chymotrypsin
Hepatitis C virus [4] = assay: Antiviral activity against Hepatitis C virus containing NS3/D168Y protease mutant activity by TaqMan-based assay; type: functional, organism-based, Hepacivirus hominis
Hepatitis C virus [5] = assay: Antiviral activity against Hepatitis C virus containing NS3/R155K protease mutant activity by TaqMan-based assay; type: functional, organism-based, Hepacivirus hominis
In short: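 Panel of stable HCV replicon cell lines carrying NS3 protease mutations. Replicon RNA read out by a TaqMan-based assay, and EC50 values determined.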

Hepatitis C virus [6] = assay: Antiviral activity against Hepatitis C virus genotype 2a infected in […] cell by cell-based HCV replicon assay in presence of 10% fetal bovine serum; type: functional, organism-based, Hepacivirus hominis
[7] = Inhibition of Hepatitis C virus genotype 2b NS3/4A protease activity; parameters: species or system Hepatitis C virus subtype 2b
In short: (§2)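 Recombinant NS3/4A protease was expressed in and purified from E. coli. Inhibition was measured by a time-resolved, internally quenched fluorescence assay at low enzyme concentration. Kis were reported.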

[8] = Inhibition of Hepatitis C virus genotype 2a NS3/4A protease activity; parameters: species or system Hepatitis C virus subtype 2a; in short: as §2
Hepatitis C virus [9] = assay: Inhibition of Hepatitis C virus genotype 1b NS3/4A protease activity; parameters: species or system Hepatitis C virus subtype 1b; in short: as §2
[10] = Metabolic stability in rhesus monkey liver assessed as drug level at 5 mg/kg, po after 24 hrs by LC/MS/MS analysis; type: ADME, organism-based, Macaca mulatta; parameters: dose 5 mg/kg, route oral; conditions: read-out: Drug uptake
In short: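 Single oral dose in polyethylene glycol 400 (2.0 ml/kg). A liver biopsy (~200 μl) was taken under sedation and homogenized in 4 volumes of deionized water. Drug was quantified by LC/MS/MS after protein precipitation.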

[11] = AUC (0-24 hrs) in chimpanzee at 10 mg/kg, po by LC/MS/MS analysis; type: ADME, organism-based, Pan troglodytes; parameters: time < 24 hr, dose 10 mg/kg, route oral; conditions: plasma
In short: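 Two HCV-uninfected chimpanzees (about 57 and 52 kg) drank the dose voluntarily in a chocolate milk vehicle (0.67 ml/kg). EDTA plasma was stored at −70°C and quantified by LC/MS/MS after protein precipitation.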

[12] = Cmax in dog at 5 mg/kg, po by LC/MS/MS analysis; type: ADME, organism-based, Canis lupus familiaris; parameters: dose 5 mg/kg, route oral; conditions: in vivo
In short: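 Dosed orally as a solution in polyethylene glycol 400 (2.0 ml/kg), with n = 3. EDTA plasma was centrifuged off and held at −70°C. Drug levels were determined by LC/MS/MS following protein precipitation.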

[13] = AUC (0-24 hrs) in dog at 2 mg/kg, iv by LC/MS/MS analysis; type: ADME, organism-based, Canis lupus familiaris; parameters: time < 24 hr, dose 2 mg/kg, route intravenous; conditions: plasma
In short: (§3)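 Fasted animals received an intravenous bolus in DMSO at 1.0 ml/kg (rat), 0.1 ml/kg (dog) or 0.1 ml/kg (rhesus), with n = 3. Blood was drawn into EDTA tubes, and plasma was separated by centrifugation and stored at −70°C. Drug was quantified by LC/MS/MS after protein precipitation.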

[14] = Half life in dog at 2 mg/kg, iv by LC/MS/MS analysis; type: ADME, organism-based, Canis lupus familiaris; parameters: dose 2 mg/kg, route intravenous; conditions: in vivo; in short: as §3
[15] = Half life in rat at 2 mg/kg, iv by LC/MS/MS analysis; type: ADME, organism-based; parameters: dose 2 mg/kg, route intravenous; conditions: in vivo; in short: as §3
[16] = Volume of distribution in rhesus monkey at 2 mg/kg, iv by LC/MS/MS analysis; type: ADME, organism-based, Macaca mulatta; parameters: dose 2 mg/kg, route intravenous; conditions: in vivo
In short: (§4)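 Fasted animals received an IV bolus in DMSO at 1.0 ml/kg for rats and 0.1 ml/kg for dogs and rhesus monkeys, at 2 mg/kg; n = 3 per species. Blood was drawn into EDTA tubes at set times, and plasma was separated by centrifugation and stored at −70°C. Drug was quantified by LC/MS/MS after protein precipitation.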

[17] = Volume of distribution in dog at 2 mg/kg, iv by LC/MS/MS analysis; type: ADME, organism-based, Canis lupus familiaris; parameters: dose 2 mg/kg, route intravenous; conditions: in vivo; in short: as §4
[18] = Volume of distribution in rat at 2 mg/kg, iv by LC/MS/MS analysis; type: ADME, organism-based; parameters: dose 2 mg/kg, route intravenous; conditions: in vivo; in short: as §4
[19] = Plasma clearance in rat at 2 mg/kg, iv by LC/MS/MS analysis; type: ADME, organism-based; parameters: dose 2 mg/kg, route intravenous; in short: as §4
Hepatitis C virus [20] = assay: Antiviral activity against Hepatitis C virus containing NS3/4a ps36 sequence by transient cell-base protease activity; type: functional, organism-based, Hepacivirus hominis; in short: as §1
Hepatitis C virus [21] = assay: Antiviral activity against Hepatitis C virus containing NS3/4a ps38 sequence by transient cell-base protease activity; type: functional, organism-based, Hepacivirus hominis; in short: as §1
Pan troglodytes = assay: AUC in chimpanzee at 10 mg/kg, po from 0 to 24 hrs by LC/MS/MS analysis; conditions: in vivo
[22] = test system: Hepatitis C virus genotype 1b; assay: Antiviral activity against Hepatitis C virus genotype 1b containing NS3/con1 protease mutant by TaqMan-based assay; conditions: subtype 1b

Procathepsin L, sequence (P07711 whole entry): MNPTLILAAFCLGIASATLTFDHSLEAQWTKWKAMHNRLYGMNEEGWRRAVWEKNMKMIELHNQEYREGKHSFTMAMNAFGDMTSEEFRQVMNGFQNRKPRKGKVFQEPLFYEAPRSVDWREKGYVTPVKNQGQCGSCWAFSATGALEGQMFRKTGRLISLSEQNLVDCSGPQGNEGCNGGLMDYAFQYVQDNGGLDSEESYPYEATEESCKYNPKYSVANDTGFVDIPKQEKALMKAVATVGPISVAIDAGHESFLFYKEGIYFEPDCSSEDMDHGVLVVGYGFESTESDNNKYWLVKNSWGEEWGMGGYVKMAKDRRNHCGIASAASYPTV
Cathepsin S, sequence (P25774 whole entry): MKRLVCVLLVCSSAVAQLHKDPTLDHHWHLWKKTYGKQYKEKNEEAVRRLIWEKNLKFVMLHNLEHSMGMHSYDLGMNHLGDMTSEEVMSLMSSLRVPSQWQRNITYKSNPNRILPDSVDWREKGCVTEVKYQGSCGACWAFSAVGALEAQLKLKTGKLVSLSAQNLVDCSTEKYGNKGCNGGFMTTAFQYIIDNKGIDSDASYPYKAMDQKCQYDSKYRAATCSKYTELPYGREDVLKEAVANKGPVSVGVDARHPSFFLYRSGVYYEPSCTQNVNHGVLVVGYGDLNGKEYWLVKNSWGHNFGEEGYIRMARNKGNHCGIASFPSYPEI
Serine protease 1, sequence (P07477 whole entry): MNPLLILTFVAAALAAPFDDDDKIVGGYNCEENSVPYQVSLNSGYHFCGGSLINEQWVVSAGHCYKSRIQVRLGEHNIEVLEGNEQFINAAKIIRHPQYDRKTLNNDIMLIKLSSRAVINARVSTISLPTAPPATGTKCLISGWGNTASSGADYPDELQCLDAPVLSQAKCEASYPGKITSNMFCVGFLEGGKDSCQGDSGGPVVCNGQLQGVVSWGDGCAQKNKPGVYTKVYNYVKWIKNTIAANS

In the case of `CC[C@@H]1C[C@]1(NC(=O)[C@@H]1C[C@@H]2CN1C(=O)[C@H](C(C)(C)C)NC(=O)OCC(C)(C)CCCCc1cccc3c1CN(C3)C(=O)O2)C(=O)NS(=O)(=O)C1CC1` [VANIPREVIR], the IC50 (Cathepsin S) is reported as over 10000 nM, the IC50 (Procathepsin L) is reported as over 10000 nM and the IC50 (Chymase) is reported as over 10000 nM. The IC50 (Neutrophil elastase) was over 10000 nM, the EC50 (Hepatitis C virus [1]) was 4.1 nM and the EC50 (Hepatitis C virus [2]) was 3.4 nM. The IC50 (Cathepsin K) was over 10000 nM, the IC50 (Serine protease 1) was over 10000 nM and the IC50 [3] was 520 nM. For the same compound, the EC50 (Hepatitis C virus [4]) was 430 nM, the EC50 (Hepatitis C virus [5]) was 350 nM and the EC50 (Hepatitis C virus [6]) was 15 nM. For the same compound, the Ki [7] was 1.4 nM, the Ki [8] was 1 nM and the Ki (Hepatitis C virus [9]) was 0.06 nM. For the same compound, the concentration at 24 h [10] was 200 nM, the AUC(0-t) at 24 h [11] was 5.2 µM·h and the Cmax [12] was 500 nM. The AUC(0-t) at 24 h [13] was 4.1 µM·h, the half-life [14] was 1.2 h and the half-life [15] was 0.9 h. For the same compound, the Vd [16] was 0.4 L/kg, the Vd [17] was 0.3 L/kg and the Vd [18] was 1.9 L/kg. It also gave a clearance [19] of 74 mL/min/kg, an EC50 (Hepatitis C virus [20]) of 4.9 nM and an EC50 (Hepatitis C virus [21]) of 6 nM. It also gave an AUC (Pan troglodytes) of 5.2 µM·h and an EC50 [22] of 1.6 nM.
